Measured values: ChEMBL document CHEMBL3271984, “Antifungal activity of 4-substituted crotonic acid esters” (1976)
Values after ≈ are worked out from the molar mass of the structure shown. Active and inactive are the calls of the source. The rule behind the calls is not given here.

Experiments:
Mucor mucedo [1] = experiment: Antifungal activity against Mucor mucedo ATCC 7941 incubated for 20 hrs; type: functional, organism-based
Candida albicans [2] = experiment: Antifungal activity against Candida albicans ATCC 10231 incubated for 20 hrs; type: functional, organism-based
[3] = tested on: Trichophyton mentagrophytes; experiment: Antifungal activity against Trichophyton mentagrophytes ATCC 9129 incubated for 5 days; type: functional, organism-based
Aspergillus niger [4] = experiment: Antifungal activity against Aspergillus niger ATCC 1004 incubated for 5 days; type: functional, organism-based
Mucor mucedo [5] = experiment: Antifungal activity against Mucor mucedo ATCC 7941 assessed as growth inhibition at pH 7 incubated for 20 hrs in presence of 10% beef serum; type: functional; conditions: ATCC 7941, 20 h, read-out: MIC100
Method in brief: (§1)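 Agar dilution in Sabouraud dextrose agar at pH 5.6 or 7.0, with or without 10% beef serum. C. albicans and M. mucedo were incubated 20 h at 37°; A. niger and T. mentagrophytes 5 days at 28°. The value is the minimal µg/ml giving 100% inhibition. Steps were 1 µg/ml up to 10, 2 up to 20, then 10 up to 100 µg/ml maximum.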

Aspergillus niger [6] = experiment: Antifungal activity against Aspergillus niger ATCC 1004 assessed as growth inhibition at pH 5.6 incubated for 5 days in absence of 10% beef serum; type: functional; conditions: for MIC: ATCC 1004, 120 h, read-out: MIC100; method in brief: as §1
Aspergillus niger [7] = experiment: Antifungal activity against Aspergillus niger ATCC 1004 assessed as growth inhibition at pH 5.6 incubated for 5 days in presence of 10% beef serum; type: functional; conditions: for MIC: ATCC 1004, 120 h, read-out: MIC100; method in brief: as §1
Candida albicans [8] = experiment: Antifungal activity against Candida albicans ATCC 10231 assessed as growth inhibition at pH 5.6 incubated for 20 hrs in absence of 10% beef serum; type: functional; conditions: ATCC 10231, 20 h, read-out: MIC100; method in brief: as §1
Candida albicans [9] = experiment: Antifungal activity against Candida albicans ATCC 10231 assessed as growth inhibition at pH 5.6 incubated for 20 hrs in presence of 10% beef serum; type: functional; conditions: ATCC 10231, 20 h, read-out: MIC100; method in brief: as §1
Mucor mucedo [10] = experiment: Antifungal activity against Mucor mucedo ATCC 7941 assessed as growth inhibition at pH 5.6 incubated for 20 hrs in absence of 10% beef serum; type: functional; conditions: for MIC: ATCC 7941, 20 h, read-out: MIC100; method in brief: as §1
Aspergillus niger [11] = experiment: Antifungal activity against Aspergillus niger ATCC 1004 assessed as growth inhibition at pH 7 incubated for 5 days in presence of 10% beef serum; type: functional; conditions: for MIC: ATCC 1004, 120 h, read-out: MIC100; method in brief: as §1
[12] = tested on: Trichophyton mentagrophytes; experiment: Antifungal activity against Trichophyton mentagrophytes ATCC 9129 assessed as growth inhibition at pH 5.6 incubated for 5 days in presence of 10% beef serum; type: functional; conditions: ATCC 9129, 120 h, read-out: MIC100; method in brief: as §1
Mucor mucedo [13] = experiment: Antifungal activity against Mucor mucedo ATCC 7941 assessed as growth inhibition at pH 5.6 incubated for 20 hrs in presence of 10% beef serum; type: functional; conditions: ATCC 7941, 20 h, read-out: MIC100; method in brief: as §1
[14] = tested on: Trichophyton mentagrophytes; experiment: Antifungal activity against Trichophyton mentagrophytes ATCC 9129 assessed as growth inhibition at pH 5.6 incubated for 5 days in absence of 10% beef serum; type: functional; conditions: for MIC: ATCC 9129, 120 h, read-out: MIC100; method in brief: as §1
Candida albicans [15] = experiment: Antifungal activity against Candida albicans ATCC 10231 assessed as growth inhibition at pH 7 incubated for 20 hrs in presence of 10% beef serum; type: functional; conditions: ATCC 10231, 20 h, read-out: MIC100; method in brief: as §1
[16] = tested on: Trichophyton mentagrophytes; experiment: Antifungal activity against Trichophyton mentagrophytes ATCC 9129 assessed as growth inhibition at pH 7 incubated for 5 days in absence of 10% beef serum; type: functional; conditions: ATCC 9129, 120 h, read-out: MIC100; method in brief: as §1
Candida albicans [17] = experiment: Antifungal activity against Candida albicans ATCC 10231 assessed as growth inhibition at pH 7 incubated for 20 hrs in absence of 10% beef serum; type: functional; conditions: ATCC 10231, 20 h, read-out: MIC100; method in brief: as §1
Mucor mucedo [18] = experiment: Antifungal activity against Mucor mucedo ATCC 7941 assessed as growth inhibition at pH 7 incubated for 20 hrs in absence of 10% beef serum; type: functional; conditions: ATCC 7941, 20 h, read-out: MIC100; method in brief: as §1
[19] = tested on: Trichophyton mentagrophytes; experiment: Antifungal activity against Trichophyton mentagrophytes ATCC 9129 assessed as growth inhibition at pH 7 incubated for 5 days in presence of 10% beef serum; type: functional; conditions: ATCC 9129, 120 h, read-out: MIC100; method in brief: as §1
Aspergillus niger [20] = experiment: Antifungal activity against Aspergillus niger ATCC 1004 assessed as growth inhibition at pH 7 incubated for 5 days in absence of 10% beef serum; type: functional; conditions: for MIC: ATCC 1004, 120 h, read-out: MIC100; method in brief: as §1

Row | SMILES | Activity (Mucor mucedo [1]) | Activity (Candida albicans [2]) | Activity [3] | Activity (Aspergillus niger [4]) | MIC (Mucor mucedo [5]) | MIC (Aspergillus niger [6]) | MIC (Aspergillus niger [7]) | MIC (Candida albicans [8]) | MIC (Candida albicans [9]) | MIC (Mucor mucedo [10]) | MIC (Aspergillus niger [11]) | MIC [12] | MIC (Mucor mucedo [13]) | MIC [14] | MIC (Candida albicans [15]) | MIC [16] | MIC (Candida albicans [17]) | MIC (Mucor mucedo [18]) | MIC [19] | MIC (Aspergillus niger [20]) | other results
1 | C=CC(=O)OC | inactive | inactive | inactive | inactive |  |  |  |  |  |  |  |  |  |  |  |  |  |  |  |  | 
2 | CCCCOC(=O)/C=C/CI |  |  |  |  | 7 µg/mL | 30 µg/mL (≈ 112 µM) | 70 µg/mL | 10 µg/mL (≈ 37.3 µM) | 20 µg/mL | 2 µg/mL (≈ 7.46 µM) | 70 µg/mL | 3 µg/mL | 5 µg/mL | < 1 µg/mL | 30 µg/mL | < 1 µg/mL | 12 µg/mL (≈ 44.8 µM) | 4 µg/mL (≈ 14.9 µM) | 7 µg/mL | 20 µg/mL (≈ 74.6 µM) | 
3 | CCCCCCOC(=O)/C=C/CI |  |  |  |  | 50 µg/mL |  |  | 16 µg/mL (≈ 54 µM) | 80 µg/mL | 14 µg/mL (≈ 47.3 µM) |  | 8 µg/mL | 40 µg/mL | < 1 µg/mL | 90 µg/mL | 3 µg/mL (≈ 10.1 µM) | 30 µg/mL (≈ 101 µM) | 14 µg/mL (≈ 47.3 µM) | 20 µg/mL |  | MIC100 (Aspergillus niger [6]): inactive; MIC100 (Aspergillus niger [7]): inactive; MIC100 (Aspergillus niger [11]): inactive; MIC100 (Aspergillus niger [20]): inactive
4 | C/C=C/C(=O)OCCCC | inactive | inactive | inactive | inactive |  |  |  |  |  |  |  |  |  |  |  |  |  |  |  |  | 
5 | CCCCCOC(=O)/C=C/CI |  |  |  |  | 12 µg/mL | 40 µg/mL (≈ 142 µM) |  | 5 µg/mL (≈ 17.7 µM) | 40 µg/mL | 4 µg/mL (≈ 14.2 µM) |  | 4 µg/mL | 9 µg/mL | < 1 µg/mL | 50 µg/mL | 2 µg/mL (≈ 7.09 µM) | 12 µg/mL (≈ 42.5 µM) | 3 µg/mL (≈ 10.6 µM) | 10 µg/mL | 30 µg/mL (≈ 106 µM) | MIC100 (Aspergillus niger [7]): inactive; MIC100 (Aspergillus niger [11]): inactive
6 | C/C=C/C(=O)OC | inactive | inactive | inactive | inactive |  |  |  |  |  |  |  |  |  |  |  |  |  |  |  |  | 
7 | COC/C=C/C(=O)OC |  |  |  |  |  |  |  |  |  |  |  |  |  |  |  |  |  |  |  |  | MIC100 (Mucor mucedo [10]): inactive; MIC100 [14]: inactive
8 | CCOC(=O)/C=C/CBr |  |  |  |  | 7 µg/mL | 80 µg/mL (≈ 414 µM) | 90 µg/mL | 20 µg/mL (≈ 104 µM) | 30 µg/mL | 5 µg/mL (≈ 25.9 µM) | 80 µg/mL | 2 µg/mL | 7 µg/mL | < 1 µg/mL | 40 µg/mL | 2 µg/mL (≈ 10.4 µM) | 30 µg/mL (≈ 155 µM) | 6 µg/mL (≈ 31.1 µM) | 4 µg/mL | 70 µg/mL (≈ 363 µM) | 
9 | CCCOC(=O)/C=C/CI |  |  |  |  | 6 µg/mL | 30 µg/mL (≈ 118 µM) | 60 µg/mL | 10 µg/mL (≈ 39.4 µM) | 16 µg/mL | 2 µg/mL (≈ 7.87 µM) | 60 µg/mL | 3 µg/mL | 5 µg/mL | < 1 µg/mL | 20 µg/mL | 2 µg/mL (≈ 7.87 µM) | 12 µg/mL (≈ 47.2 µM) | 3 µg/mL (≈ 11.8 µM) | 7 µg/mL | 30 µg/mL (≈ 118 µM) | 
10 | COC(=O)/C=C/CI |  |  |  |  | 8 µg/mL | 30 µg/mL (≈ 133 µM) | 40 µg/mL | 16 µg/mL (≈ 70.8 µM) | 30 µg/mL | 9 µg/mL (≈ 39.8 µM) | 40 µg/mL | 3 µg/mL | 10 µg/mL | < 1 µg/mL | 18 µg/mL | 2 µg/mL (≈ 8.85 µM) | 20 µg/mL (≈ 88.5 µM) | 9 µg/mL (≈ 39.8 µM) | 4 µg/mL | 30 µg/mL (≈ 133 µM) | 
11 | C/C=C/C(=O)OCCC | inactive | inactive | inactive | inactive |  |  |  |  |  |  |  |  |  |  |  |  |  |  |  |  | 
12 | C/C=C/C(=O)OCCCCC | inactive | inactive | inactive | inactive |  |  |  |  |  |  |  |  |  |  |  |  |  |  |  |  | 
